Measurements: publication PMC7709506 (ESMO Open, 2020)

Assay: Safety and tolerability
Assay type: in vivo, human
Summary of the method: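 Open-label multicentre phase I/IIa trial in adults with advanced or metastatic solid tumours. Part 1 used 3+3 oral capsule escalation at 50–800 mg/day to define DLT and MTD. Part 2 gave tablets. Treatment continued until progression, intolerable AE or study end, with dose decisions by a safety monitoring board. AEs of special interest were monitored. The safety population was all dosed patients, summarised by dose level.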

Cn1cc(-c2ccc3c(c2)ncn3-c2cc(NS(=O)(=O)C3CC3)cc(-c3ccc(F)cc3F)c2)cn1 [ODM-203]
Jaundice (capsule 100 mg (n=1)): 0 n (%) | Mucosal inflammation (capsule 100 mg (n=1)): 0 n (%) | Myalgia (capsule 100 mg (n=1)): 0 n (%) | Nasal dryness (capsule 100 mg (n=1)): 0 n (%) | Nausea (capsule 100 mg (n=1)): 0 n (%) | Onycholysis (capsule 100 mg (n=1)): 0 n (%) | Palmar-plantar eryrthodysaestesia (capsule 100 mg (n=1)): 0 n (%) | Related AE (capsule 100 mg (n=1)): 1 (100) n (%) | Related SAEs (capsule 100 mg (n=1)): 0 n (%) | Stomatitis (capsule 100 mg (n=1)): 0 n (%) | Vomiting (capsule 100 mg (n=1)): 0 n (%) | Weight decreased (capsule 100 mg (n=1)): 0 n (%) | AE leading to death (capsule 200 mg (n=3)): 0 n (%) | AE leading to discontinuation (capsule 200 mg (n=3)): 0 n (%) | AE leading to dose reduction (capsule 200 mg (n=3)): 0 n (%) | AE leading to treatment interruption (capsule 200 mg (n=3)): 0 n (%) | Alopecia (capsule 200 mg (n=3)): 0 n (%) | Any AE (capsule 200 mg (n=3)): 3 (100) n (%) | Arthralgia (capsule 200 mg (n=3)): 0 n (%) | Asthenia (capsule 200 mg (n=3)): 1 (33.3) n (%) | Blood bilirubin increased (capsule 200 mg (n=3)): 0 n (%) | Conjugated bilirubin increased (capsule 200 mg (n=3)): 0 n (%) | Decreased appetite (capsule 200 mg (n=3)): 0 n (%) | Diarrhoea (capsule 200 mg (n=3)): 0 n (%) | Dry mouth (capsule 200 mg (n=3)): 0 n (%) | Dry skin (capsule 200 mg (n=3)): 0 n (%) | Dysgeusia (capsule 200 mg (n=3)): 0 n (%) | Epistaxis (capsule 200 mg (n=3)): 1 (33.3) n (%) | Fatigue (capsule 200 mg (n=3)): 0 n (%) | Hyperbilirubinaemia (capsule 200 mg (n=3)): 0 n (%) | Hyperphosphataemia (capsule 200 mg (n=3)): 0 n (%) | Hypertension (capsule 200 mg (n=3)): 0 n (%) | Jaundice (capsule 200 mg (n=3)): 0 n (%) | Mucosal inflammation (capsule 200 mg (n=3)): 0 n (%) | Myalgia (capsule 200 mg (n=3)): 0 n (%) | Nasal dryness (capsule 200 mg (n=3)): 0 n (%) | Nausea (capsule 200 mg (n=3)): 0 n (%) | Onycholysis (capsule 200 mg (n=3)): 0 n (%) | Palmar-plantar eryrthodysaestesia (capsule 200 mg (n=3)): 0 n (%) | Related AE (capsule 200 mg (n=3)): 2 (66.7) n (%) | Related SAEs (capsule 200 mg (n=3)): 0 n (%) | Stomatitis (capsule 200 mg (n=3)): 0 n (%) | Vomiting (capsule 200 mg (n=3)): 0 n (%) | Weight decreased (capsule 200 mg (n=3)): 0 n (%) | AE leading to death (capsule 400 mg (n=7)): 0 n (%) | AE leading to discontinuation (capsule 400 mg (n=7)): 1 (14.3) n (%) | AE leading to dose reduction (capsule 400 mg (n=7)): 1 (14.3) n (%) | AE leading to treatment interruption (capsule 400 mg (n=7)): 4 (57.1) n (%) | Alopecia (capsule 400 mg (n=7)): 1 (14.3) n (%) | Any AE (capsule 400 mg (n=7)): 7 (100) n (%) | Arthralgia (capsule 400 mg (n=7)): 1 (14.3) n (%) | Asthenia (capsule 400 mg (n=7)): 1 (14.3) n (%) | Blood bilirubin increased (capsule 400 mg (n=7)): 3 (42.9) n (%) | Conjugated bilirubin increased (capsule 400 mg (n=7)): 0 n (%) | Decreased appetite (capsule 400 mg (n=7)): 1 (14.3) n (%) | Diarrhoea (capsule 400 mg (n=7)): 1 (14.3) n (%) | Dry mouth (capsule 400 mg (n=7)): 1 (14.3) n (%) | Dry skin (capsule 400 mg (n=7)): 0 n (%) | Dysgeusia (capsule 400 mg (n=7)): 2 (28.6) n (%) | Epistaxis (capsule 400 mg (n=7)): 1 (14.3) n (%) | Fatigue (capsule 400 mg (n=7)): 1 (14.3) n (%) | Hyperbilirubinaemia (capsule 400 mg (n=7)): 2 (28.6) n (%) | Hyperphosphataemia (capsule 400 mg (n=7)): 2 (28.6) n (%) | Hypertension (capsule 400 mg (n=7)): 0 n (%) | Jaundice (capsule 400 mg (n=7)): 3 (42.9) n (%) | Mucosal inflammation (capsule 400 mg (n=7)): 1 (14.3) n (%) | Myalgia (capsule 400 mg (n=7)): 1 (14.3) n (%) | Nasal dryness (capsule 400 mg (n=7)): 1 (14.3) n (%) | Nausea (capsule 400 mg (n=7)): 0 n (%) | Onycholysis (capsule 400 mg (n=7)): 0 n (%) | Palmar-plantar eryrthodysaestesia (capsule 400 mg (n=7)): 2 (28.6) n (%) | Related AE (capsule 400 mg (n=7)): 7 (100) n (%) | Related SAEs (capsule 400 mg (n=7)): 0 n (%) | Stomatitis (capsule 400 mg (n=7)): 1 (14.3) n (%) | Vomiting (capsule 400 mg (n=7)): 1 (14.3) n (%) | Weight decreased (capsule 400 mg (n=7)): 1 (14.3) n (%) | AE leading to death (capsule 600 mg (n=30)): 2 (6.7) n (%) | AE leading to discontinuation (capsule 600 mg (n=30)): 17 (56.7) n (%) | AE leading to dose reduction (capsule 600 mg (n=30)): 1 (3.3) n (%) | AE leading to treatment interruption (capsule 600 mg (n=30)): 22 (73.3) n (%) | Alopecia (capsule 600 mg (n=30)): 8 (26.7) n (%) | Any AE (capsule 600 mg (n=30)): 30 (100) n (%) | Arthralgia (capsule 600 mg (n=30)): 11 (36.7) n (%) | Asthenia (capsule 600 mg (n=30)): 8 (26.7) n (%) | Blood bilirubin increased (capsule 600 mg (n=30)): 13 (43.3) n (%) | Conjugated bilirubin increased (capsule 600 mg (n=30)): 3 (10.0) n (%)
